SUMO1 PPI mod – modulators of human SUMO1-mediated protein-protein interactions; inhibition, % at 20 µM; P63165; AID 602429; hit rate 0.33% among 360,000; SUMO1 binding to a labelled peptide, TR-FRET, 1 h; in the data active = inhibition above about 37%
Target sequence (P63165 whole entry, looked up): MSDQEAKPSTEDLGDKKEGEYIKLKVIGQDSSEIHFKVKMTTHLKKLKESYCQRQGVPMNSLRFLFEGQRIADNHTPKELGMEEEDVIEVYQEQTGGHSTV
Scp1 inh – inhibitors of human Scp-1 phosphatase | Recombinant Scp1, phosphopeptide, malachite green phosphate absorbance | hit rate 0.88% among 340,000 | inhibition, % at 20 µM | Q9GZU7;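 active = inhibition above about 50% at 20 µM, limit read from the data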
Target sequence (Q9GZU7 76-261 limits assumed): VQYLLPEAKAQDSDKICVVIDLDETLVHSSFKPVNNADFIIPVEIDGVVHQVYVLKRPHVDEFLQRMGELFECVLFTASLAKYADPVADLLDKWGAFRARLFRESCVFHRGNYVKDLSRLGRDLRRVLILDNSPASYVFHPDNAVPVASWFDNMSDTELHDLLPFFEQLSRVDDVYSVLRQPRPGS
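System: truncated SCP-1 phosphatase (76-261aa); medium: Tris acetate buffer pH 5.5 with MgCl2 and Tween-20; incubation: 45 min room-temperature reaction, 5 min colour, 30 min stabiliser; compound: single 20 µM dose, 1% DMSO; reagent: Phosphorylated 17-residue peptide substrate; read-out: % inhibition at 20 µM; technique: colorimetric free-phosphate detection, absorbance 630 nm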
LMPTP inh – blocks human LMPTP phosphatase | recombinant LMPTP-A, OMFP fluorogenic substrate, fluorescence intensity | AID 651560 | hit rate 0.22% among 360,000 | inhibition, % at 20 µM;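 active = compounds that cut the enzyme signal by at least half of the control window in the single-dose screen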
Target sequence (P24666 whole entry, looked up): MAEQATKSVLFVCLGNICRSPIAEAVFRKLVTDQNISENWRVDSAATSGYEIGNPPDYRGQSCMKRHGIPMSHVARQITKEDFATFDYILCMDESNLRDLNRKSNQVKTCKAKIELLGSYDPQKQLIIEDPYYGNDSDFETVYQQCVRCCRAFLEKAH
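Assay system: LMPTP-A enzyme. Input: 0.625 nM LMPTP-A final. Probe or stimulus: 400 µM OMFP. Compound dosing: single 20 µM dose. Schedule: 50 min dark incubation at room temperature. Detection: fluorescence intensity of OMFP turnover product. Read-out: percent inhibition versus substrate-only and uninhibited controls. Benchmarks: no-enzyme low control, uninhibited high control.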
STEP block – inhibitors of human striatal-enriched phosphatase STEP; P54829; recombinant STEP, OMFP fluorogenic substrate, fluorescence; hit rate 0.25% among 360,000; AID 588621; inhibition, % at 20 µM;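 active = inhibition at 20 µM, scaled per plate between control wells, above about 37%, limit read from the data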
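System: STEP (striatal-enriched tyrosine phosphatase) enzyme, cell-free; medium: Bis-Tris pH 6.0 buffer with DTT, detergent; dosing: 20 µM, 1% DMSO; times: reaction 20 min, ambient temperature; detection: fluorescence, 480/540 nm; read-out basis: normalized % inhibition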
NadD inh – blocks S. aureus nicotinate mononucleotide adenylyltransferase. hit rate 0.78% among 360,000. AID 602399. purified NadD enzyme, colorimetric absorbance read-out. inhibition, % at 20 µM; in the data active = inhibition above about 26%
DNMT1 inh – inhibitors of human DNMT1; hit rate 0.83% among 360,000; AID 588458; inhibition (reported as % activation of signal), % at 10 µM; DNMT1 molecular beacon, Hinp1I cleavage, fluorescence; in the data active = inhibition above about 50%
Numbers stand for hits; n = inactive; x = not tested or not shown. Shown are actives, neighbours in structure and some others; about 2.4% of the full set was active somewhere.

SMILES	SUMO1 PPI mod	Scp1 inh	LMPTP inh	STEP block	NadD inh	DNMT1 inh
O=C(O)CCN1C(=O)/C(=C2\C(=O)N(Cc3ccccc3Cl)c3ccccc32)SC1=S	n	x	80	98	n	89
COC(=O)c1ccc(CNC(=O)c2ccc(S(=O)(=O)N3CCCC(C)C3)cc2)cc1 (stereo not given)	n	n	n	n	n	50
COC(=O)C(C)Sc1n[nH]c(=S)s1 (stereo not given)	n	n	n	n	n	n
O=C(C(Br)=Cc1ccccc1)c1ccccc1	n	n	n	n	n	n
COc1ccc(OC)c(C(=O)N2CCCC(Nc3ccc(F)cc3)C2)c1 (stereo not given)	n	n	n	n	n	n
CN(c1cccc(NC(=O)c2ccc(C(C)(C)C)cc2)c1)S(C)(=O)=O	44	n	n	n	n	n
S=C(NCCCN1CCOCC1)NCCCN1CCOCC1	n	n	n	94	n	n
O=C1C=C(Nc2ccc(F)cc2)c2ccccc2C1=O	n	n	n	n	n	54.5
CCOC(=O)C1=C(COC(=O)C2(C)CC2(Cl)Cl)NC(=O)NC1c1ccccc1 (stereo not given)	n	n	n	n	n	n
O=S(=O)(c1cccc2ccccc12)N1CCSC1	n	n	n	n	n	n
COc1ccc(OC)c(CNC(=O)C2CCCN(S(=O)(=O)N3CCC(C)CC3)C2)c1 (stereo not given)	n	n	n	n	n	n
CCOc1ccc(-n2c(C)cc(/C=C3/C(=N)N4C(=NC3=O)SN=C4S(C)(=O)=O)c2C)cc1	n	n	n	n	33	n
OCC1OC(Oc2cccc3ccccc23)C(O)C(O)C1O (stereo not given)	n	n	n	n	n	n
COc1cc(OC)cc(C(=O)N[C@H](C(=O)NC2=NCCS2)C(C)C)c1	n	n	n	n	n	n
Oc1ccc(NCc2ccccc2OCc2ccccc2)cc1	57	n	n	n	n	n
COc1ccc2nc3n(c(=O)c2c1)-c1cc2ccccc2cc1C(=O)NC3Cc1ccc(O)cc1 (stereo not given)	n	x	n	n	n	n
Nc1ccc2cc3[nH]c4cc(N)ccc4c3nc2c1	n	n	58	n	54	194
CC(=O)c1ccc(NC(=O)Nc2ccc([N+](=O)[O-])cc2)cc1	n	n	n	n	n	n
COc1ccc(-n2c(=S)[nH]c3sc(-c4ccccc4)cc3c2=O)c(OC)c1	n	n	n	n	n	n
COC(=O)c1ccc(=O)c2nc3/c(=C/O)c(O)cc(=O)c3[nH]c12	n	58	81	100	n	108
COc1ccc2ncccc2c1Cc1c(OC)ccc2ncccc12	n	n	56	n	n	n
O=C(Nc1ccccc1F)NC1CC1	56	n	n	n	n	n
COC(=O)c1cc(C(=O)OC)cc(-n2c(C)cc(C=O)c2C)c1	n	n	n	n	n	n
CC(=O)N1CCN(C(=O)COC(=O)c2ccc(S(C)(=O)=O)cc2)CC1	n	n	n	n	n	n
N#C/C(=C\c1ccc(OCc2ccc(Cl)cc2)cc1)C(=O)Nc1cccc(C(=O)O)c1	66	n	n	58	n	62
SMILES	SUMO1 PPI mod	Scp1 inh	LMPTP inh	STEP block	NadD inh	DNMT1 inh
CCc1ccc2c(CN3CCc4ccccc43)cc(=O)oc2c1	n	n	n	n	n	n
CC(=O)NC12CC3CC(C1)CC(C(=O)N1CCN(c4ncccn4)CC1)(C3)C2	n	n	n	n	n	n
CCC(C)NCCOCCSc1ccc(Cl)cc1 (stereo not given)	n	n	n	n	n	n
Cc1cccc(NC(=O)CN2CCOCC2)c1C	n	n	n	n	n	n
COc1ccc(-n2cccc2/C=C2\C(=N)N3N=C(c4ccco4)SC3=NC2=O)cc1	103.0	81.5	50.6	86.8	73.8	90.4
Cc1cccc(C2Nc3cccc4cccc(c34)N2)c1	n	n	n	n	n	n
COC(=O)C1=C(C)NC(=O)/C1=C\c1cc(C)n(-c2cccc(C)c2)c1C	n	n	n	n	32	n
O=C(Nc1ccc([N+](=O)[O-])cc1Cl)c1cc(Cl)ccc1O	n	n	72	n	n	n
O=S1(=O)CC(N2CCCCC2)CN1C1CCCCC1 (stereo not given)	n	x	n	n	n	n
